Data set [1] is described as follows: Drug degradation in CD3ONa/CD3OD solution assessed as 2-(methoxycarbonyloxy)propan-2-yl 4-methoxybenzoylcarbamate formation at room temperature for 15 mins by 1H-NMR analysis in the presence of sodium methoxide. The data set is classed as physicochemical. The note with it: 0.25 h.
Data set [2] in a line: Drug degradation in methanol assessed as methyl 4-methoxybenzoate formation at room temperature for 10 mins by TLC analysis in the presence of sodium methoxide. The data set is classed as physicochemical.
Data set [3] can be described thus: Drug degradation in methanol assessed as 2-(methoxycarbonyloxy)propan-2-yl 4-methoxybenzoylcarbamate formation at room temperature for 10 mins by TLC analysis in the presence of sodium methoxide. Type of data set: physicochemical.
Data set [4] can be described thus: Half life of the compound in phosphate buffer at pH 7.4. Type of data set: physicochemical. A digest of the protocol:
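Hydrolysis in phosphate buffer, pH 7.4, at 37 °C; half-life in min.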

In data set [5] the target is T1, Neutrophil elastase (Homo sapiens, UniProt P08246).
T1 sequence (P08246 whole entry): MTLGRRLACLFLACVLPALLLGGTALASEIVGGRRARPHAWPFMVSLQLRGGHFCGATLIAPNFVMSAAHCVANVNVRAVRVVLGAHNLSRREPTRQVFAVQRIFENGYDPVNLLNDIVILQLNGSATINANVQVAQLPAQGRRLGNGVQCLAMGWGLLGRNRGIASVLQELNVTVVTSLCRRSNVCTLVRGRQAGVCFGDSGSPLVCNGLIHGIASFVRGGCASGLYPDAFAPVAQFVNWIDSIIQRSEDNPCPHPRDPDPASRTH
In words: Inhibition of human neutrophil elastase using chromogenic substrate (N-MeOSuc-Ala-Ala-Pro-Val-p-nitroanilide after 120 mins.

Data set [6] concerns the target T2, Cathepsin G (Homo sapiens, UniProt P08311).
T2 sequence (P08311 whole entry): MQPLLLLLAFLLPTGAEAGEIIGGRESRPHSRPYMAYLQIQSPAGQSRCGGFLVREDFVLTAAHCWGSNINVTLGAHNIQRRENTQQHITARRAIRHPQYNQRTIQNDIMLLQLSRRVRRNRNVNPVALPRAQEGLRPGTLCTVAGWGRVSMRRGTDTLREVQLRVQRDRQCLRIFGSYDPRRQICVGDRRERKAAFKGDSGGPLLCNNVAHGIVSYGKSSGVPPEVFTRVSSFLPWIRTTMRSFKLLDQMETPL
In words: Inhibition of cathepsin G using Suc-Ala-Ala-Pro-Phe-p-nitroanilide as substrate after 30 mins.

Data set [7] is filed under the species Sus scrofa. Nature of the data set: Inhibition of porcine pancreatic elastase using N-Suc-(L-Ala)3-p-nitroaniline at 50 to 500 uM. The note with it: TDE = time-dependent effect.
Data set [8] is filed under the species Sus scrofa. Nature of the data set: Inhibition of porcine pancreatic elastase using N-Suc-(L-Ala)3-p-nitroaniline.
The species named for data set [9] is Sus scrofa. Nature of the data set: Inhibition of porcine pancreatic elastase using N-Suc-(L-Ala)3-p-nitroaniline assessed as remaining activity at 2.5 to 500 uM after 15 mins. Put shortly: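 PPE (5 µM) with inhibitor 2.5–500 µM in pH 7.25 HEPES, 15 min incubation; aliquots assayed for remaining activity (vt/v0) versus [I]/[E]0 ratio to estimate equivalents needed for inactivation.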

Data set [10] can be described thus: Drug degradation in CD3ONa/CD3OD solution assessed as methyl 4-methoxybenzoate formation at room temperature after 15 mins by 1H-NMR analysis in the presence of sodium methoxide. Type of data set: physicochemical. The note with it: 0.25 h.
The species entered for data set [11] is Sus scrofa. Nature of the data set: Inhibition of porcine pancreatic elastase using N-Suc-(L-Ala)3-p-nitroaniline at 600 molar excess. Put shortly:
(§1)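 Pre-incubation of PPE with 300- or 600-fold molar excess of inhibitor; residual activity measured with N-Suc-(L-Ala)3-p-nitroanilide.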

Data set [12] is filed under the species Sus scrofa. Nature of the data set: Inhibition of porcine pancreatic elastase using N-Suc-(L-Ala)3-p-nitroaniline at 300 molar excess. A digest of the protocol: as §1

Active and inactive are the calls of the source. A value given as a limit tells only on which side of the number the result lay.

The term half-life denotes the time needed for the level to fall by half in the phase considered. Read a low half-life as rapid decline. For orientation: IC50 means the concentration that gives 50% inhibition. Lower therefore signals higher potency. Consider `COc1ccc(C(=O)N2C(=O)OC(C)(C)C2=O)cc1`, for which the Drug degradation result in data set [1], in data set [2], in [3] and in data set [10] was “Active” each time. The compound further had a half-life in [4] of 16.7 min. Further, the results for the IC50 in data set [5] and in data set [6] were 10.2 µM and 14.2 µM, respectively. For the same compound, the values for the inhibition entry in data set [7] and in data set [8] were “tde” and “Dose-dependent effect”, respectively. The Activity in data set [9] was below 20%.
Regarding `COc1ccc(N2C(=O)OC(C)C2=O)cc1` (stereo not drawn), in [11], the inhibition result was “inactive”. For the same compound, the IC50 in data set [5] was above 500 µM.
In data set [4], `Cc1ccc(S(=O)(=O)N2C(=O)OC(C)(C)C2=O)cc1` displayed a half-life of 6.86 min. This compound also had an IC50 in data set [5] of 2.6 µM. The inhibition result in data set [7] is “tde”; in [8] it was “Dose-dependent effect”. In [9], the Activity was below 20%.
As for `CC1OC(=O)N(c2ccc([N+](=O)[O-])cc2)C1=O` (stereo not drawn), the inhibition entry in data set [12] was “inactive”. In addition, in [4], the half-life worked out at 38.7 min. This compound also yielded an IC50 in [5] above 500 µM.
With `COc1ccc(N2C(=O)OC(C)(C)C2=O)cc1`, the inhibition result in [12] is “inactive”. The concentration for half-maximal inhibition (IC50) in data set [5] is above 500 µM.
The like results for `CC1(C)OC(=O)N(c2ccc([N+](=O)[O-])cc2)C1=O` were, in that order, “inactive” and above 500 µM.
Consider `CC1(C)OC(=O)N(Cc2ccccc2)C1=O`, for which the IC50 stood at 15.6 µM in data set [5] and 2.1 µM in data set [6]. Besides, the inhibition result in [7] is “tde”; in [8] it was “Dose-dependent effect”.
For `COc1ccc(C(=O)N2C(=O)OC(C)C2=O)cc1` (stereo not drawn), in data set [5], the IC50 was above 500 µM. Besides, the inhibition entry in data set [7] is “tde”; in data set [8], “Dose-dependent effect”. In addition, the Activity in [9] was below 20%.
With `CC1OC(=O)N(Cc2ccccc2)C1=O` (stereo not drawn), in data set [11], the inhibition entry is “inactive”. In [5], this compound had an IC50 above 500 µM.
Turning to `COc1ccc(C(=O)N2C(=O)OC(c3ccccc3)C2=O)cc1` (stereo not drawn), in data set [5], the IC50 came out at 15.6 µM. For the same compound, the inhibition result in data set [7] is “tde”; in data set [8] it was “Dose-dependent effect”. Also, the Activity in data set [9] is below 20%.

For the origin of these results see ChEMBL document CHEMBL2029305, “N-Acyl and N-sulfonyloxazolidine-2,4-diones are pseudo-irreversible inhibitors of serine proteases” (Bioorg Med Chem Lett, 2012).
